Experimental data reported in ChEMBL document CHEMBL4513216, “Probing the Open Global Health Chemical Diversity Library for Multistage-Active Starting Points for Next-Generation Antimalarials” (ACS Infect Dis, 2020).

Assay: Toxicity liver stage against HepG2, at 10uM
Format: cell-based
Design: test concentration 10 uM, cell line HepG2-A16-CD81EGFP
Conditions: human, HepG2-A16-CD81EGFP cells; read-out: INHIBITION
Outline: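 Uninfected HepG2-A16-CD81EGFP cells, 3 × 10^3 per well, 1536-well, plated on prespotted compound at 10 μM final, parasite-free screening media added to match infected plates; puromycin 10 μM positive, DMSO 0.5% negative; run in parallel with 48 h PbLuc assay at 37 °C, 5% CO2; viability by CellTiter-Glo luminescence, normalized to controls.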

O=C1N[C@@H]2CCN(C(=O)C3CCC3)[C@@H]2C(=O)N1c1ccc(F)cc1
cytotoxicity at 10 µM: -6.43%

CO[C@H]1COCCN(C(=O)c2cc(C)oc2C(F)(F)F)C1
cytotoxicity at 10 µM: -12.1%

CN1C[C@H](O)C[C@H]1c1nc(-c2ccc(OC(F)(F)F)cc2)no1
cytotoxicity at 10 µM: -12.2%

COCCNC(=O)N1CCN(C(=O)c2nsc3ccc(C)cc23)CC1
cytotoxicity at 10 µM: 7%

CCOCCNC(=O)c1cccnc1N1CCCC1c1ccccn1 (stereo not given)
cytotoxicity at 10 µM: 4.65%

O=C(C1CC(=O)N(c2n[nH]c3cc(Br)ccc23)C1)N1CCOCC1 (stereo not given)
cytotoxicity at 10 µM: -3.27%

O=c1n(Cc2cccc(F)c2)nc2ncccn12
cytotoxicity at 10 µM: -7.9%

Cn1cnc2c1C(C(=O)N1CCOCC1)N(C(=O)c1ccccc1)CC2 (stereo not given)
cytotoxicity at 10 µM: -0.388%

Cc1cccc(S(=O)(=O)N2C[C@@H]3OCCN(C(C)C)[C@@H]3C2)c1
cytotoxicity at 10 µM: 7.64%

O=C(Nc1ccccc1)C1=NOC2(CCCN(C(=O)C3CCCC3)C2)C1 (stereo not given)
cytotoxicity at 10 µM: 4.88%

CC(C)(C)CC(=O)N1CCCC2(CC(C(=O)Nc3ccccc3)=NO2)C1 (stereo not given)
cytotoxicity at 10 µM: -6.63%

O=C(O)c1ccc2c(c1)C1(CCCCC1)CN2C(=O)c1ccnnc1
cytotoxicity at 10 µM: 3.59%

O=C1CC(c2cccs2)Cc2[nH]c(=O)ccc21 (stereo not given)
cytotoxicity at 10 µM: 0.185%

O=C(NCc1ccco1)N1CCCCC1c1nc(-c2ccncc2)no1 (stereo not given)
cytotoxicity at 10 µM: -7.92%

CC(C)CNC(=O)CSC1CCc2ccccc2NC1=O (stereo not given)
cytotoxicity at 10 µM: -2.38%

CC(C)c1cc2c(O)nc(CSCC(=O)O)nc2s1
cytotoxicity at 10 µM: -4.61%

COCC1c2nnn(CC3CC3)c2CCN1C(=O)c1cccc(F)c1 (stereo not given)
cytotoxicity at 10 µM: -8.31%

FC(F)(F)c1cc(N2CCc3ncnc(NC4CC4)c3CC2)ncn1
cytotoxicity at 10 µM: 1.79%

CCOC(=O)c1sc(NC(=O)COC)c(C#N)c1C
cytotoxicity at 10 µM: 7.61%

N#Cc1c(N2CCOCC2)nsc1-c1cccnc1
cytotoxicity at 10 µM: 17%

Cc1cc(C(=O)NCc2c(C)nn(C)c2C)nc(N2CCCC2)n1
cytotoxicity at 10 µM: 7.05%

O=C(Cn1cc(I)cn1)N1CCCC1
cytotoxicity at 10 µM: -0.653%

Cc1cc(NC2CC3(CCN(Cc4csc(C)n4)C3)C2)ncn1 (stereo not given)
cytotoxicity at 10 µM: -2.34%

Cc1cc(-c2ccc(=O)n(C3CCN(C(=O)C4CCC4)CC3)n2)c(C)o1
cytotoxicity at 10 µM: 4.22%

COCCNc1cccc(C2CCCN2)n1 (stereo not given)
cytotoxicity at 10 µM: -25.9%

Cn1nccc1C(=O)N1CCCC1c1[nH]ncc1C(N)=O (stereo not given)
cytotoxicity at 10 µM: -15.2%

O=C(CCn1ccnc1)N1C[C@@H](O)[C@H](Oc2cccc(F)c2)C1
cytotoxicity at 10 µM: -21.6%

O=C(C1CCCC1)N1CCC(c2ncc3c(n2)CCNC3)C1 (stereo not given)
cytotoxicity at 10 µM: -15.3%

Cc1ccc2c(c1)C(=O)NCC1(CCN(C(=O)c3cnccn3)CC1)O2
cytotoxicity at 10 µM: -15.8%

Cc1cnn(CC2CCN(CC(O)c3ccccc3F)CC2)c1 (stereo not given)
cytotoxicity at 10 µM: -5.18%

Cc1ccc(CN(Cc2cc(=O)n3cccc(C)c3n2)C(C)C)o1
cytotoxicity at 10 µM: 7.65%

Cc1nc(C(NC(=O)c2cc(C(C)C)[nH]n2)c2ccccc2)n[nH]1 (stereo not given)
cytotoxicity at 10 µM: 11.6%

CCC(=O)Nc1nnc2n(Cc3cccc(OC)c3)[nH]c(C)c1-2
cytotoxicity at 10 µM: -9.24%

COc1cc(F)cc(CNC(=O)Nc2ccn(CC(F)F)n2)c1
cytotoxicity at 10 µM: -2.21%

CCOC(=O)CCNC(=O)c1cccc2ccc(C)nc12
cytotoxicity at 10 µM: -5.15%

NC(=O)CN(Cc1ncc(-c2ccccc2)o1)C1CCCC1
cytotoxicity at 10 µM: -4.3%

Cc1ccc(C(=O)N(Cc2cccc(F)c2)C2CC2)c(=O)[nH]1
cytotoxicity at 10 µM: -4.86%

CC1CCN(CCCNC(=O)C2CCCCC2)CC1
cytotoxicity at 10 µM: -2.63%

CC(C)(C(=O)NCCC(=O)O)c1cccc(Br)c1
cytotoxicity at 10 µM: 7.01%

Cc1cnn(CCC(=O)N(CC2CN(C)CCO2)c2nccs2)c1 (stereo not given)
cytotoxicity at 10 µM: -5.82%

COc1c(F)cc(NC(=O)NCc2nncn2C2CC2)cc1F
cytotoxicity at 10 µM: -4.7%

C[S+]([O-])c1nncn1CC(=O)c1cccc(Br)c1 (stereo not given)
cytotoxicity at 10 µM: 1.08%

O=C(NS(=O)(=O)c1cc(Cl)ccc1Cl)c1cccc2c1OCCO2
cytotoxicity at 10 µM: 10.3%

Cc1noc(C)c1CNC(=O)N1CCCC(C)CC1 (stereo not given)
cytotoxicity at 10 µM: -7.31%

CCCc1nc(C)c(C(=O)NC2CCN(CC(N)=O)CC2)s1
cytotoxicity at 10 µM: -6.3%

OC1(CNc2cc(C(F)(F)F)nc3ccccc23)CCOCC1
cytotoxicity at 10 µM: -11.3%

COc1ccccc1C(NC(=O)NC1CC1)c1noc(C)n1 (stereo not given)
cytotoxicity at 10 µM: -4.12%

CN(C(=O)C1(C#N)CCCCC1)c1nccs1
cytotoxicity at 10 µM: 0.658%

Cc1cc(CNC(=O)NCc2cccs2)ccc1S(C)(=O)=O
cytotoxicity at 10 µM: -6.97%

Cc1nccc(CNS(=O)(=O)N2CCCC2c2ccc(C)o2)n1 (stereo not given)
cytotoxicity at 10 µM: -5.88%

CN(C(=O)NCCCNc1ccccn1)C1CCS(=O)(=O)C1 (stereo not given)
cytotoxicity at 10 µM: 4.67%

Cc1ccoc1C(=O)N(CCN(C)C)Cc1ccccn1
cytotoxicity at 10 µM: -5.47%

CN(C)C(=O)Cc1ccccc1NCc1cc(C#N)ccc1F
cytotoxicity at 10 µM: 48.1%

CC(C)NC(=O)CS(=O)(=O)c1cc2c(cc1Cl)OCCO2
cytotoxicity at 10 µM: -2.46%

CCCC(=O)N(C)c1cc(C#N)c2ccccc2n1
cytotoxicity at 10 µM: -7.55%
